Source: ChEMBL document CHEMBL4732101, “Novel quinolone-based potent and selective HDAC6 inhibitors: Synthesis, molecular modeling studies and biological investigation” (Eur J Med Chem, 2021)
Activity calls are given as the source filed them. The rule behind the calls is not given here.

What was measured:
Histone deacetylase 8 = molecular target: T1, Histone deacetylase 8 (Homo sapiens, UniProt Q9BY41); experiment: Inhibition of recombinant human HDAC8 using Fluor-de-Lys as substrate measured after 1 hr by fluorescence assay
T1 sequence (Q9BY41 whole entry): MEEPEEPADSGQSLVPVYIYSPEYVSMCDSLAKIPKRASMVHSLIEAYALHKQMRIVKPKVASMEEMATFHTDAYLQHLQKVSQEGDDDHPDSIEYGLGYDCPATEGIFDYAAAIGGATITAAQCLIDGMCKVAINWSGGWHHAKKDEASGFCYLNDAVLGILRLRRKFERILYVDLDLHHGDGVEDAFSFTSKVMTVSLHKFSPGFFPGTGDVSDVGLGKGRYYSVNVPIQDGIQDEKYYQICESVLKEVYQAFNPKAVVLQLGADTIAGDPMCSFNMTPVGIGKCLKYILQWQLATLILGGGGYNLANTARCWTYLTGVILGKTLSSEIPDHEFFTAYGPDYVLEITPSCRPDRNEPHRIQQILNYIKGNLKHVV

HCT-116 [1] = experiment: Cytotoxicity against human HCT-116 cells assessed as reduction in cell viability measured after 12 hrs by MTT assay; assay type: functional, cell-based; settings: HCT-116, 12 h
How it was run: (§1)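 HCT-116 cells grown in DMEM with 10% FBS, 2 mM L-glutamine and antibiotics. 2.5×10^4 cells/well treated in triplicate at 50, 25, 10, 5 and 1 µM for 12, 24 or 48 h. Then MTT 0.5 mg/ml for 3 h, supernatant removed, formazan dissolved in isopropanol, absorbance read at 570 nm. IC50 derived from the concentration series.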

HCT-116 [2] = experiment: Cytotoxicity against human HCT-116 cells assessed as reduction in cell viability measured after 24 hrs by MTT assay; assay type: functional, cell-based; settings: HCT-116, 24 h; how it was run: as §1
HCT-116 [3] = experiment: Cytotoxicity against human HCT-116 cells assessed as reduction in cell viability measured after 48 hrs by MTT assay; assay type: functional, cell-based; settings: HCT-116, 48 h; how it was run: as §1
U-937 [4] = experiment: Cytotoxicity against human U-937 cells assessed as reduction in cell viability measured after 48 hrs by MTT assay; assay type: functional, cell-based; settings: U-937, 48 h
How it was run: (§2)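 U937 cells grown in RPMI-1640 with 10% FBS, 2 mM L-glutamine and penicillin-streptomycin. 2.5×10^4 cells/well treated in triplicate at 50, 25, 10, 5 and 1 µM for 12, 24 or 48 h. MTT 0.5 mg/ml added for 3 h, plate centrifuged 5 min at 1200 rpm, crystals dissolved in isopropanol, A570 read. IC50 derived from the concentration series.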

HCT-116 [5] = experiment: Cytotoxicity against human HCT-116 cells assessed as reduction in cell proliferation at 25 uM measured after 48 hrs by MTT assay relative to control; assay type: functional; design: scale not given: the % may be the effect or the level left; settings: time 12 hrs, in the assay text read “after 12 hrs” for “after 48 hrs”; how it was run: as §1
HCT-116 [6] = experiment: Cytotoxicity against human HCT-116 cells assessed as reduction in cell proliferation at 10 uM measured after 24 hrs by MTT assay relative to control; assay type: functional; design: scale not given: the % may be the effect or the level left; how it was run: as §1
HCT-116 [7] = experiment: Cytotoxicity against human HCT-116 cells assessed as reduction in cell proliferation at 10 uM measured after 48 hrs by MTT assay relative to control; assay type: functional; design: scale not given: the % may be the effect or the level left; how it was run: as §1
U-937 [8] = experiment: Cytotoxicity against human U-937 cells assessed as reduction in cell proliferation at 50 uM measured after 48 hrs by MTT assay relative to control; assay type: functional; design: scale not given: the % may be the effect or the level left; how it was run: as §2
HCT-116 [9] = experiment: Induction of apoptosis in human HCT-116 cells assessed as increase in PARP cleavage at 10 uM measured after 24 hrs by Western blot analysis; assay type: functional, cell-based
How it was run: (§3)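 HCT-116 or U937 cells treated at 10 µM for 12 and 24 h. […] Western blot used 40 µg total protein or 5 µg acid-extracted histone. Blots probed for cleaved PARP, acetylated tubulin, H3K9/14ac and Hsp90(AcLys294), normalized to GAPDH or H4. Compared with control cells by one-way ANOVA and Dunnett's test.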

U-937 [10] = experiment: Induction of apoptosis in human U-937 cells assessed as increase in PARP cleavage at 10 uM measured after 24 hrs by Western blot analysis; assay type: functional, cell-based; how it was run: as §3
[11] = molecular target: T2, Protein deacetylase HDAC6 (Homo sapiens) (UniProt Q9UBN7); experiment: Inhibition of HDAC6 in human HCT-116 cells assessed as increase in alpha-tubulin acetylation at 10 uM measured after 12 to 24 hrs by Western blot analysis relative to control; assay type: cell-based; settings: time 12-24 hrs; how it was run: as §3
T2 sequence (whole entry): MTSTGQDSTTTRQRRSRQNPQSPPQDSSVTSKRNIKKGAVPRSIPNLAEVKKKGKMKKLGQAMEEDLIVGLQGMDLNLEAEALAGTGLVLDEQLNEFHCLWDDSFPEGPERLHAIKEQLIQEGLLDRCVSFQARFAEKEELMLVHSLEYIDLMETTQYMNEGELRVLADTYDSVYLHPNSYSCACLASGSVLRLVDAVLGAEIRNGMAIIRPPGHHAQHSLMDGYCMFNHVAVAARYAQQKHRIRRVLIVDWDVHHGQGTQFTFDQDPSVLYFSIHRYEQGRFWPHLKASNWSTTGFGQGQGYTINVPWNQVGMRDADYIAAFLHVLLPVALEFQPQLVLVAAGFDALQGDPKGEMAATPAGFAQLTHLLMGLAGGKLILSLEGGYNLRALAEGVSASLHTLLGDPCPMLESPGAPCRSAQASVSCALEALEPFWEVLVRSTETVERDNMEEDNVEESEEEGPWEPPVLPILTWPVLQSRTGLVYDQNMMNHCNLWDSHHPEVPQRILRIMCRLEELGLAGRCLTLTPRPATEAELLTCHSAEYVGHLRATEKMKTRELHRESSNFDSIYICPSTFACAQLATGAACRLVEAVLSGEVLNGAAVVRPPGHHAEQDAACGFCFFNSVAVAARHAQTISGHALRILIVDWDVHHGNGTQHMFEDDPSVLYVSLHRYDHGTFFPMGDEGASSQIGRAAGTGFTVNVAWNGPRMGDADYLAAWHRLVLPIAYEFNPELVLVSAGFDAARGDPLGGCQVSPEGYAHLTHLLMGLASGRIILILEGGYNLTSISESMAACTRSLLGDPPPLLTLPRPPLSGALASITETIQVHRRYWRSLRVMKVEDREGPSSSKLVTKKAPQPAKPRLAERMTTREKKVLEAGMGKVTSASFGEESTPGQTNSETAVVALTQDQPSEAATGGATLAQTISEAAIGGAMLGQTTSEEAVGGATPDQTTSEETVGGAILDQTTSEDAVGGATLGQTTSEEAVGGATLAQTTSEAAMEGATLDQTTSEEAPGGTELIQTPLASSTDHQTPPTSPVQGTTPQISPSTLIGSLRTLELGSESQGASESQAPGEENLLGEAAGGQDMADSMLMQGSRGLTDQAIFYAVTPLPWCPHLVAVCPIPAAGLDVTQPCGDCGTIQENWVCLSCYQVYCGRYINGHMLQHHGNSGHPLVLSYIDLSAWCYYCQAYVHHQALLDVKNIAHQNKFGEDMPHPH

[12] = molecular target: T2, Protein deacetylase HDAC6 (Homo sapiens); experiment: Inhibition of HDAC6 in human U-937 cells assessed as increase in alpha-tubulin acetylation at 10 uM measured after 12 to 24 hrs by Western blot analysis relative to control; assay type: cell-based; settings: time 12-24 hrs; how it was run: as §3
[13] = Inhibition of HDAC1/2/3/8 in human HCT-116 cells assessed as increase in H3K9/14 acetylation at 10 uM measured after 12 to 24 hrs by Western blot analysis relative to control; assay type: cell-based; settings: hct-116, 10 µM, time 12-24 hrs; how it was run: as §3
[14] = Inhibition of HDAC1/2/3/8 in human U-937 cells assessed as increase in H3K9/14 acetylation at 10 uM measured after 12 to 24 hrs by Western blot analysis; assay type: cell-based; settings: u-937, 10 µM, time 12-24 hrs; how it was run: as §3
[15] = molecular target: T2, Protein deacetylase HDAC6 (Homo sapiens); experiment: Inhibition of HDAC6 in human HCT-116 cells assessed as increase in Hsp90(AcLys294) acetylation at 10 uM measured after 12 to 24 hrs by Western blot analysis; assay type: cell-based; settings: time 12-24 hrs; how it was run: as §3
[16] = molecular target: T2, Protein deacetylase HDAC6 (Homo sapiens); experiment: Inhibition of HDAC6 in human U-937 cells assessed as increase in Hsp90(AcLys294) acetylation at 10 uM measured after 12 to 24 hrs by Western blot analysis; assay type: cell-based; settings: time 12-24 hrs; how it was run: as §3
[17] = Cytotoxicity against human PBMC cells assessed as reduction in cell viability at 45 uM measured after 24 to 48 hrs by GUAVA easyCyte cytometric method; assay type: cell-based; settings: time 24-48 hrs
How it was run: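 PBMCs seeded at 1.5 x10^6/mL in complete medium and exposed to 15, 45 or 90 µM test compound, or DMSO vehicle, for 24 h and 48 h. Percentage of viable cells determined by flow cytometry with ViaCount reagent.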

- IC50 (Histone deacetylase 8): 0.55 µM
- Kapp (Histone deacetylase 8; human, 1 h): 0.36 µM
- fold change (FC) [11]: > 9
- fold change (FC) [12]: > 9
- fold change (FC) [13]: 2
- inhibition (INH) [14]: Active
- inhibition [15]: Active
- inhibition [16]: inactive
Structure (SMILES): CCN(CC)Cc1ccc(Cn2c(=O)c(OCc3ccc(C(=O)NO)cc3)c(-c3ccccc3)c3ccccc32)cc1
- IC50 (HCT-116 [1]): 13.5 µM
- IC50 (HCT-116 [2]): 11.6 µM
- IC50 (HCT-116 [3]): 3.6 µM
- IC50 (U-937 [4]): 40.6 µM
- Activity (HCT-116 [5]): 80%
- Activity (HCT-116 [6]): 50%
- Activity (HCT-116 [7]): 90%
- Activity (U-937 [8]): 60%
- Activity (HCT-116 [9]): Active
- Activity (U-937 [10]): Active
- Activity [17]: Toxic
